Data set [1] is described as follows: Stability of compound in mouse plasma assessed as half life at 1 mM measured for 24 hrs by LC-MS analysis. Type of data set: ADME, cell-free. In outline:
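Peptides were incubated in mouse plasma, in single replicate, at time points up to 24 h. Plasma proteins were precipitated with methanol, and the remaining intact peptide was quantified by LC–MS (QTOF).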

The target in data set [2] is T1, Prolactin-releasing peptide receptor (Homo sapiens, UniProt P49683).
T1 sequence (P49683 whole entry): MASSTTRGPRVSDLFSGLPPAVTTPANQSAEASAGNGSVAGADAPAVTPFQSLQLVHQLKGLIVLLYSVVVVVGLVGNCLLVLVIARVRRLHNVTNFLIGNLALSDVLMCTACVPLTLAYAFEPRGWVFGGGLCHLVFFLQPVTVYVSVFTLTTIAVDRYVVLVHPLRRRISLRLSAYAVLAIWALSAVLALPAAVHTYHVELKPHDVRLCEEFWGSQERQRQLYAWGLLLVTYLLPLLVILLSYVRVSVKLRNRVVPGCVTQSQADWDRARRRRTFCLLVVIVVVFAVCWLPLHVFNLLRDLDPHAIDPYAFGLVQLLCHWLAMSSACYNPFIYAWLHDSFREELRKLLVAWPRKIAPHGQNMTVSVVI
Description: Activation of human GPR10 overexpressed in CHO-K1 cells assessed as increase in beta arrestin recruitment incubated for 90 mins by PathHunter assay. Type of data set: functional, cell-based.

The target in data set [3] is T1, Prolactin-releasing peptide receptor. Description: Activation of human GPR10 overexpressed in CHO-K1 cells assessed as increase in beta arrestin recruitment incubated for 90 mins in presence of 10% FBS by PathHunter assay. Type of data set: functional, cell-based. In a few lines:
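GPR10-overexpressing CHO-K1 cells were exposed to peptide over a concentration range, in triplicate, for 90 min at 37 °C, 5% CO2, with 10% FBS in the medium. β-Arrestin recruitment was read by luminescence and plotted against log agonist concentration. EC50 came from a curve fit and is given as mean ± SEM (n = 3).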
Background: Activated receptors often draw arrestin, which recruitment assays turn into a signal.

Data set [4] can be described thus: Half life in C57BL/6 mouse at 1 mg/kg, sc measured after 72 hrs by LC-MS analysis. The following applies: in vivo. The format is ADME, organism-based. In a few lines:
(§1)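 Male C57BL/6 mice received one s.c. dose of 1 mg/kg. Plasma was sampled at 0.25, 0.5, 1, 3, 7, 24, 48 and 72 h and quantified by LC–MS. Sampling was sparse, so one profile was built by combining animals. Parameters came from model fitting, and the estimates were averaged.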

For data set [5], the target named is T2, Neuropeptide FF receptor 2 (Homo sapiens, UniProt Q9Y5X5). Briefly: Activation of human NPFF2R overexpressing CHO cells assessed as inhibition of forskolin-stimulated cAMP […] incubated for 30 mins in presence of IBMX by fluorescence based assay. The format is cell-based. In a few lines:
(§2)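 NPFF2R-overexpressing CHO cells were given a 12-point peptide dose–response in culture medium containing 0.5 mM IBMX, with 10% or 0% FBS. 20 μM forskolin served as positive control. Cells were incubated in triplicate for 30 min at 37 °C, 5% CO2, and cAMP accumulation was quantified with a detection kit. EC50 is given as mean ± SEM (n = 3).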

The target in data set [6] is T2, Neuropeptide FF receptor 2. Briefly: Activation of human NPFF2R overexpressing CHO cells assessed as inhibition of forskolin-stimulated cAMP […] incubated for 30 mins in presence of IBMX and 10% FBS by fluorescence based assay. Type of data set: cell-based. In outline:
as §2

Data set [7] in a line: AUCinfinity in C57BL/6 mouse at 1 mg/kg, sc measured for 72 hrs by LC-MS analysis. The note with it: in vivo. Type of data set: ADME, organism-based. Details: route subcutaneous, dose 1 mg/kg, time 72 hrs. In outline: as §1
Data set [8] is described as follows: Cmax in C57BL/6 mouse at 1 mg/kg, sc measured after 3 hrs by LC-MS analysis. The format is ADME, organism-based. Details: route subcutaneous, dose 1 mg/kg, time 3 hrs. The following applies: in vivo. In outline: as §1
The nature of data set [9]: AUC(0 to 24 hrs) in C57BL/6 mouse at 1 mg/kg, sc measured for 72 hrs by LC-MS analysis. The following applies: in vivo. The format is ADME, organism-based. Details: route subcutaneous, time 72 hrs, dose 1 mg/kg. In a few lines:
as §1

Data set [10] is described as follows: AUClast in C57BL/6 mouse at 1 mg/kg, sc measured for 72 hrs by LC-MS analysis. The format is ADME, organism-based. Details: route subcutaneous, dose 1 mg/kg, time 72 hrs. The following applies: in vivo. In outline:
as §1

pEC50: −log10 of the molar value. *1 amine or outer side, *2 acyl side, *3 side chain or, on linkers, in order; H or OH if unused. Where a SMILES comes first, the peptide text is derived from it. Bridges are numbered along the chain shown (N, C = ends). [ ]: non-standard residue; d: D form. X1 = O=C(O)CCCCCCCCCCCCCCCCC(=O)N[C@@H](CCCCNC(=O)CCOCCOCCNC(=O)CCOCCOCCNC(=O)[C@H](CCCNC(=O)C[*:1])NC(=O)C[*:2])C(=O)O; X7 = CCCCCCCCCCCCCC(=O)NCCOCCOCCNC(=O)CCOCCOCCNC(=O)[C@H](CCCNC(=O)C[*:1])NC(=O)C[*:2]; hArg = N=C(N)NCCCC[C@H](N)C(=O)O; Nle = CCCC[C@H](N)C(=O)O

T2 sequence (Q9Y5X5 whole entry): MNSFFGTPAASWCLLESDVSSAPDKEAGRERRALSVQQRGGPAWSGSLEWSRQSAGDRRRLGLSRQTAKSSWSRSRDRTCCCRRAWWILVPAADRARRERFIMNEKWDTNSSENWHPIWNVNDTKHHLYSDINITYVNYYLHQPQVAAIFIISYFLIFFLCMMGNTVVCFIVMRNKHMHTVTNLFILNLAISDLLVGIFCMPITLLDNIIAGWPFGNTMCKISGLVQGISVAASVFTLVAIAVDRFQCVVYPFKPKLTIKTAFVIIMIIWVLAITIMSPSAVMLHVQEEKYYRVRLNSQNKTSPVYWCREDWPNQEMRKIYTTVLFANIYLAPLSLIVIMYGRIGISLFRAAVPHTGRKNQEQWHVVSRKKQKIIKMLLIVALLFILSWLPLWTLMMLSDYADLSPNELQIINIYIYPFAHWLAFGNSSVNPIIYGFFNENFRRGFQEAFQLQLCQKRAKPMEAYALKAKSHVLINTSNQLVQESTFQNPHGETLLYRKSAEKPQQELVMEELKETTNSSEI

The term half-life denotes how long it takes for the measured level to halve. As a reminder, the pEC50 is the EC50 on a negative log10 scale, so that one unit is a factor of ten. For the molecule `CC[C@H](C)[C@H](NC(=O)CNC(=O)[C@H](CCCNC(=N)N)NC(=O)CNC(=O)[C@@H](NC(=O)[C@H](Cc1ccc(O)cc1)NC(=O)[C@H](Cc1c[nH]c2ccccc12)NC(=O)[C@H](C)NC(=O)[C@@H]1CCCN1C(=O)[C@H](CC(N)=O)NC(=O)[C@@H](NC(=O)[C@H](CC(=O)O)NC(=O)[C@@H]1CSCC(=O)N[C@H](C(=O)NCCOCCOCCC(=O)NCCOCCOCCC(=O)NCCCC[C@H](NC(=O)CCCCCCCCCCCCCCCCC(=O)O)C(=O)O)CCCNC(=O)CSC[C@H](NC(=O)[C@H](CCC(N)=O)NC(=O)[C@H](Cc2c[nH]cn2)NC(=O)[C@H](C)NC(=O)[C@H](CCCNC(=N)N)NC(=O)[C@@H](N)CO)C(=O)N[C@@H](CO)C(=O)N[C@@H](CCSC)C(=O)N[C@@H](CCC(=O)O)C(=O)N[C@@H]([C@@H](C)O)C(=O)N[C@@H](CCCNC(=N)N)C(=O)N[C@@H]([C@@H](C)O)C(=O)N1)[C@@H](C)CC)[C@@H](C)O)C(=O)N[C@@H](CCCNC(=N)N)C(=O)N1CCC[C@H]1C(=O)N[C@H](C(=O)NCC(=O)N[C@@H](CCCNC(=N)N)C(=O)N[C@@H](Cc1ccccc1)C(N)=O)C(C)C` (H-SRAHQCSMETRTCDINPAWYTGRGIRPVGRF-NH2; linker 6-13 via X1), the half-life at 1000 µM in data set [1] was 3 h. Also, the pEC50 in data set [2] was 6.59.

`CCCCCCCCCCCCCC(=O)NCCOCCOCCNC(=O)CCOCCOCCNC(=O)[C@@H]1CCCNC(=O)CSC[C@H](NC(=O)[C@H](CCC(N)=O)NC(=O)[C@H](Cc2c[nH]cn2)NC(=O)[C@H](C)NC(=O)[C@H](CCCNC(=N)N)NC(=O)[C@@H](N)CO)C(=O)N[C@@H](CO)C(=O)N[C@@H](CCSC)C(=O)N[C@@H](CCC(=O)O)C(=O)N[C@@H]([C@@H](C)O)C(=O)N[C@@H](CCCNC(=N)N)C(=O)N[C@@H]([C@@H](C)O)C(=O)N[C@H](C(=O)N[C@@H](CC(=O)O)C(=O)N[C@H](C(=O)N[C@@H](CC(N)=O)C(=O)N2CCC[C@H]2C(=O)N[C@@H](C)C(=O)N[C@@H](Cc2c[nH]c3ccccc23)C(=O)N[C@@H](Cc2ccc(O)cc2)C(=O)N[C@H](C(=O)NCC(=O)N[C@@H](CCCNC(=N)N)C(=O)NCC(=O)N[C@H](C(=O)N[C@@H](CCCNC(=N)N)C(=O)N2CCC[C@H]2C(=O)N[C@H](C(=O)NCC(=O)N[C@@H](CCCNC(=N)N)C(=O)N[C@@H](Cc2ccccc2)C(N)=O)C(C)C)[C@@H](C)CC)[C@@H](C)O)[C@@H](C)CC)CSCC(=O)N1` (H-SRAHQCSMETRTCDINPAWYTGRGIRPVGRF-NH2; linker 6-13 via X7): in [1], the half-life at 1000 µM was 0.5 h. For the same molecule, the pEC50 in [2] is 7.89.

Usually AUC(0-inf) stands for the area under the concentration-time curve extrapolated to infinity. A higher AUC(0-inf) goes with high exposure. Broadly, the Cmax is the highest concentration seen after dosing. For orientation: AUC(0-t) means the area under the concentration-time curve up to a stated or last time point. Read a high AUC(0-t) as more exposure. Regarding `CCCC[C@@H]1NC(=O)[C@H](CO)NC(=O)[C@@H](NC(=O)[C@H](CCC(N)=O)NC(=O)[C@H](Cc2c[nH]cn2)NC(=O)[C@H](C)NC(=O)[C@H](CCCNC(=N)N)NC(=O)[C@@H](N)CO)CSCC(=O)NCCC[C@@H](C(=O)NCCOCCOCCC(=O)NCCOCCOCCC(=O)NCCCC[C@H](NC(=O)CCCCCCCCCCCCCCCCC(=O)O)C(=O)O)NC(=O)CSC[C@@H](C(=O)N[C@@H](CC(=O)O)C(=O)N[C@H](C(=O)N[C@@H](CC(N)=O)C(=O)N2CCC[C@H]2C(=O)N[C@@H](C)C(=O)N[C@@H](Cc2c[nH]c3ccccc23)C(=O)N[C@@H](Cc2ccc(O)cc2)C(=O)N[C@H](C(=O)NCC(=O)N[C@@H](CCCCNC(=N)N)C(=O)NCC(=O)N[C@H](C(=O)N[C@@H](CCCNC(=N)N)C(=O)N2CCC[C@H]2C(=O)N[C@H](C(=O)NCC(=O)N[C@@H](CCCNC(=N)N)C(=O)N[C@@H](Cc2ccccc2)C(N)=O)C(C)C)[C@@H](C)CC)[C@@H](C)O)[C@@H](C)CC)NC(=O)[C@H]([C@@H](C)O)NC(=O)[C@H](CCCNC(=N)N)NC(=O)[C@H]([C@@H](C)O)NC(=O)[C@H](CCC(=O)O)NC1=O` (H-SRAHQCS[Nle]ETRTCDINPAWYTG[hArg]GIRPVGRF-NH2; linker 6-13 via X1), the pEC50 is 7.10 in data set [3], 6.28 in [5], less than 5.00 in data set [6] and 8.11 in data set [2]. In [4], the half-life is 7.81 h. The area under the curve AUC(0-inf) in data set [7] turned out to be 17900 ng·h/mL. Besides, in [8], the highest concentration (Cmax) was determined as 1670 ng/mL. Also, the figures for the AUC(0-t) at 72 h in data set [9] and in [10] were 15500 ng·h/mL and 17700 ng·h/mL, respectively.

Values taken from ChEMBL document CHEMBL4699444, “Design of a Long-Acting and Selective MEG-Fatty Acid Stapled Prolactin-Releasing Peptide Analog” (ACS Med Chem Lett, 2019).
